Arrestin-AP2 inh: human beta-arrestin and AP2 interaction inhibition; actives 0.31% (n = 340,000); inhibition, % at 10 µM; FITC-arrestin peptide / GST-AP2 beads, flow cytometry; AP2 beta2 appendage carries R879A mutation; AID 504490;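 active = inhibition above a set limit, near 3 SD of compounds lacking own fluorescence, cut at about 54% in these data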;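 also: plate controls were DMSO wells for no effect and 5 µM unlabelled arrestin peptide for full effect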
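Material – AP2 appendage R879A on GSH beads · Buffer or medium – PBS with 0.05% Tween 20 and 0.1% BSA · Probe or stimulus – fluorescein-tagged arrestin peptide at 50 nM final · Incubation – compound with beads 12 min RT, then probe 1 h RT · Detection – high-throughput flow cytometry of beads, ex 488, em 535 nm · Evaluation – percent response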
FAS TE block: blocks the thioesterase domain of human fatty acid synthase; P49327; recombinant FAS-TE, OMFH fluorogenic substrate, fluorescence endpoint; inhibition, % at 15 µM; actives 0.67% (n = 360,000); AID 602261;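 active = compounds whose normalised, plate-corrected inhibition of enzyme fluorescence in the single-dose primary screen is 50% or more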;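 also: 0% = DMSO with enzyme and 100% = substrate without enzyme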
GASC-1 inh: inhibitors of human GASC-1 (JMJD2C) demethylase; Q9H3R0; GST-JMJD2C(1-420) H3K9me3 demethylation, DELFIA europium; actives 0.069% (n = 330,000); inhibition, % at 2.35 µM;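 active = more than half of a compound's replicate wells show inhibition beyond 50%, single wells judged on their own value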;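 also: signal counts dimethyl H3K9 product captured on neutravidin plate; 0% = median of DMSO wells and 100% = 0.3 times that DMSO median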
SENP1 inh: SENP1 (human) catalytic domain inhibition | recombinant SENP1 catalytic domain, CyPet-SUMO1-YPet FRET cleavage | inhibition, % at 10 µM | actives 0.21% (n = 360,000) | Q9P0U3;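 active = inhibition at least 30% at 10 µM, raw YFP signal under a set limit, fluorescence ratio 0.5 to 1.5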;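 also: 0% = enzyme with DMSO and 100% = no enzyme wells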
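Controls: no-enzyme wells low, DMSO-plus-enzyme wells high control. Test system: human recombinant His6-tagged SENP1 catalytic domain enzyme. Reagent: SFCypet-SUMO1-SFYpet FRET protein substrate, 25 nM final. Doses: one dose per compound, 10 µM, 0.5% DMSO. Detection: FRET, CFP and YFP emission. Timing: 50 min reaction at room temperature.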
FAS-TE conf: FAS thioesterase (human) inhibition, confirmation; inhibition, % at 15 µM; AID 624325; recombinant FAS-TE, OMFH fluorogenic substrate, fluorescence; shares compounds with FAS TE block; actives 45% (n = 2,300);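 active = compounds inhibiting the enzyme by at least 50% at 15 µM in any one of the replicates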;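 also: 0% = enzyme with DMSO only and 100% = wells lacking enzyme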
The depositor's hits bear a star; / = no result given. Most compounds without a hit are left out; they make up all but 1.1% or so of the library.

SMILES | Arrestin-AP2 inh | FAS TE block | GASC-1 inh | SENP1 inh | FAS-TE conf
COc1ccccc1C(=O)NC(=O)COC(=O)CN1C(=O)NC2(CCCCC2C)C1=O (stereo not given) | -7.8 | -3.0 | -3.0 | -0.6 | /
N#CC1CCN(C(=O)c2ccc3c(Cl)c4c(nc3c2)CCCC4)CC1 | -2.8 | 77.9* | 2.7 | 1.6 | 85.5*
COc1cccc(CNS(=O)(=O)c2cc(Br)cc3c2N(C(C)=O)C(C)C3)c1 (stereo not given) | 2.3 | -4.5 | 9.0 | 2.1 | /
CN(C)c1ccc(P(=O)(Nc2ccc([N+](=O)[O-])cc2)N2CCOCC2)c(NC(=O)c2cccs2)c1 (stereo not given) | 13.7 | 53.9* | -0.9 | 2.0 | 34.9
C[C@@H](NC(=O)Cn1cnc2c(NCc3ccccc3)ncnc21)c1cccc2ccccc12 | -8.6 | -2.9 | / | 0.6 | /
O=C(C1=NN(c2ccccc2)C2C(=O)N(c3ccccc3)C(=O)C12)c1ccccc1 (stereo not given) | 4.3 | 23.9 | 0.2 | -23.4 | /
Cc1ccc(S(=O)(=O)N(C)C[C@@H]2Oc3ccc(NC(=O)Nc4cccc5ccccc45)cc3C(=O)N([C@H](C)CO)C[C@H]2C)cc1 | 0.6 | 67.1* | -9.0 | 2.4 | 7.4
COc1ccc2c(c1)c1ncn(CCN3CCCC3)c(=O)c1n2C | 3.8 | -6.8 | -0.9 | 0.5 | /
O=C(CSc1ncnc2c1cnn2-c1ccc(F)cc1)NC1CCCC1 | 40.7 | 32.8 | 28.3 | 0.2 | /
CC(C)(C)NC(=O)NC(=O)CN1CCCCC1 | 14.7 | -5.6 | 62.3 | 2.4 | /
CC(Oc1ccc(Cl)cc1Cl)C(=O)NC1=NN(c2ccccc2)C(=O)C1 (stereo not given) | -1.9 | 2.6 | 3.9 | 3.8 | /
CC(C)C(=O)Nc1nc(-c2ccc(S(=O)(=O)N3CCOCC3)cc2)cs1 | 9.5 | 84.7* | -3.0 | 2.4 | 85.8*
CCN(CC)c1cc(Cl)c2nonc2c1N | 8.6 | 6.9 | -4.3 | 14.9 | /
O=c1c2c3c(sc2nc(NCCO)n1CCc1ccccc1)CCCCC3 | -8.7 | 50.1* | 0.9 | -5.3 | 15.9
Cc1nc(N2CCN(S(=O)(=O)c3ccccc3C#N)CC2)c2c(-c3cccs3)csc2n1 | -2.0 | 50.7* | 0.6 | -21.4 | 30.5
COc1ccc(S(=O)(=O)N(C)C[C@@H]2OCCCC[C@@H](C)Oc3ccc(NS(=O)(=O)c4cccs4)cc3C(=O)N([C@H](C)CO)C[C@@H]2C)cc1 | / | 67.0* | / | -0.4 | 15.0
CCn1c(SCC(=O)Nc2ncc(C(F)(F)F)cc2Cl)nnc1-c1ccccc1 | -30.8 | 69.8* | 3.1 | -1.5 | 73.1*
O=C(Oc1cccc(/C=N/Nc2nc(Nc3ccccc3)nc(N3CCOCC3)n2)c1)c1ccco1 | 9.1 | 61.9* | 13.3 | 3.1 | 36.4
COc1ccc(C2=NN(C(=O)c3ccccc3)C(c3cccc([N+](=O)[O-])c3)C2)cc1 (stereo not given) | 24.0 | 75.1* | -15.9 | -6.3 | 12.7
Cc1ccc(NC(=O)Cn2nc(-c3ccco3)ccc2=O)cc1Cl | -4.7 | 50.3* | -0.7 | -0.6 | 33.4
COc1cc(Br)c(CCNC(=O)Cc2ccccc2)cc1OC | 0.8 | -11.8 | 3.9 | 0.9 | /
CC(C)(C)SCCNC(=O)/C=C/c1cccc([N+](=O)[O-])c1 | 11.9 | 72.2* | -5.1 | -1.3 | 62.2*
CCOC(=O)[C@@H]1[C@H]2COc3ccc(Br)cc3[C@H]2N2C(=O)N(c3ccc(C)cc3)C(=O)[C@]12C | 19.0 | 60.0* | 6.2 | 2.1 | 26.2
O=C(Cn1nc2ccccc2n1)N/N=C/c1cc(Cl)cc([N+](=O)[O-])c1O | 3.5 | 61.2* | / | 0.1 | 51.7*
O=C(Nc1nc(-c2ccc(S(=O)(=O)N3CCCC3)cc2)cs1)c1ccco1 | 6.2 | 69.5* | -4.7 | 1.9 | 65.4*
SMILES | Arrestin-AP2 inh | FAS TE block | GASC-1 inh | SENP1 inh | FAS-TE conf
O=C(C[n+]1cn(C(F)F)c2ccccc21)c1ccc(Br)cc1 | 0.7 | -2.5 | -13.9 | -5.4 | /
Cc1ncoc1C(=O)NC1CC(C)(C)Cc2c1cnn2-c1ccccc1 (stereo not given) | 11.5 | -3.8 | 2.7 | 2.8 | /
O=C1CC(c2ccccc2)CC2=C1C1(CCCC1)N=C(Nc1nc3ccccc3o1)N2 (stereo not given) | / | 69.2* | / | -1.1 | 10.5
CC(Cc1ccccc1)=NNc1ccc([N+](=O)[O-])cc1[N+](=O)[O-] | -1.1 | 30.5 | / | 3.0 | /
CCOc1ccc(C(=O)NCc2ccc3c(c2)OCO3)cc1OCC | 26.5 | 5.1 | -15.8 | 1.9 | /
CCCCC(CC)C(=O)Nc1cc([N+](=O)[O-])ccc1F (stereo not given) | 7.3 | 79.3* | -3.7 | -0.3 | 70.8*
CC(=O)c1ccc(NC(=O)CN2CCOCC2)cc1 | 3.5 | -7.6 | 4.0 | 3.0 | /
CCc1ccc(C(=O)NNc2ccccc2F)cc1 | 27.9 | -5.4 | 8.8 | 3.0 | /
O=C(Nc1ccccc1N1CCCC1)c1cc(S(=O)(=O)N2CCOCC2)ccc1Cl | 31.4 | 4.1 | 5.5 | -1.4 | /
O=C(COC(=O)c1c[nH]c(=O)[nH]c1=O)Nc1cccc([N+](=O)[O-])c1 | 2.0 | 3.7 | 13.4 | -0.8 | /
CC(Cc1ccccc1)=NNS(=O)(=O)c1ccc([N+](=O)[O-])cc1 | -3.8 | 59.5* | / | 2.2 | 66.0*
Cc1nc(NCCCN2CCOCC2)c2oc3ccccc3c2n1 | 7.6 | -1.6 | -5.5 | 2.3 | /
O=C(Nc1nc(-c2cccc([N+](=O)[O-])c2)cs1)C(c1ccccc1)c1ccccc1 | -59.4 | 52.2* | -9.8 | -1.9 | 12.4
NS(=O)(=O)c1ccc(CCNC(=O)CSc2nc3ccsc3c(=O)n2CCCCC(=O)O)cc1 | 0.4 | -3.9 | 16.0 | 1.8 | /
CCOC(=O)C1CCN(C(=O)c2ccc3c(=O)n4nc(Nc5ccccc5OC)sc4nc3c2)CC1 | / | 54.2* | / | 1.6 | 59.2*
COc1ccc(NC(=O)c2ccc3c(c2)C(=O)N(Cc2cccnc2)C3=O)c(OC)c1 | -7.6 | -4.8 | -0.6 | -0.4 | /
O=C(OCc1ccccc1Cl)c1cc([N+](=O)[O-])ccc1N1CCOCC1 | -6.6 | 36.0 | 1.2 | -1.3 | /
COc1ccc(C(=O)COC(=O)c2cc(S(=O)(=O)N3CCCCC3)ccc2N2CCOCC2)c(OC)c1 | -17.1 | 73.1* | 2.3 | 3.0 | 3.4
COc1ccc(C2=C(C=C(C#N)C#N)C(c3ccccc3C)c3ccccc3O2)cc1OC (stereo not given) | 3.1 | 69.2* | -1.2 | -19.2 | 17.9
CN(CC(=O)Nc1ccc(Cl)c(C(F)(F)F)c1)C(=O)C1CC(=O)N(c2ccc3c(c2)OCCO3)C1 (stereo not given) | / | 54.1* | / | 1.5 | 26.7*

Screening results (PubChem BioAssay)
